Experimental data from ChEMBL document CHEMBL6134796, “Development and Evaluation of Indole-Based Phospholipase D Inhibitors for Lung Cancer Immunotherapy” (J Med Chem, 2025).
Active and inactive are the calls of the source. The calls are words filed in the database; no cut-off is given here.

Experiments:
A549 [1] = assay: Inhibition of colony formation in human A549 cells incubated for 48 hrs by crystal violet staining based analysis; type: functional, cell-based
In short: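 A549 cells seeded at 500 to 1,000 per well; compound added 48 h after seeding, then 48 h further incubation; medium changed every 3 days, kept 10 days total; fixed in 4% PFA 20 min, crystal violet 30 min; colonies counted by image analysis.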

A549 [2] = assay: Cytotoxicity against human A549 cells assessed as inhibition of cell growth incubated for 48 hrs by WST-1 assay; type: functional, cell-based; conditions: A549, 48 h
A549 [3] = assay: Downregulation of PD-L1 expression in human A549 cells by flow cytometry analysis; type: functional, cell-based
In short: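 A549 cells treated with compound. Surface "don't eat-me" and "eat-me" markers measured by flow cytometry.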

[4] = Metabolic stability in human plasma assessed as parent compound remaining at 10 uM measured after 120 mins; type: ADME, cell-free; conditions: read-out: Stability
In short: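 Citrated human plasma spiked to final 10 μM, incubated at 37 °C for 0, 30 and 120 min; quenched with acetonitrile containing internal standard, vortexed, centrifuged at 4 °C; parent remaining quantified by LC-MS/MS in MRM mode on C18 column, formic acid water/acetonitrile gradient.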

A549 [5] = assay: Cytotoxicity against human A549 cells assessed as increase in cell death rate by WST-1 assay; type: functional, cell-based; conditions: time 2-48 hrs
[6] = molecular target: Tubulin beta (Homo sapiens) (UniProt P68371+Q9H4B7+Q13509+P04350+Q3ZCM7+P07437+Q13885+Q9BVA1+Q9BUF5+A6NNZ2); assay: Binding affinity to beta-tubulin in human A549 cells assessed as protection against pronase E-mediated proteolysis at 2 to 20 uM incubated for 1 hr by DARTS assay; type: cell-based; conditions: dose 2-20 µM
In short: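 A549 lysates made in buffer with protease and phosphatase inhibitors. Lysates were incubated with compound for 1 h at room temperature, then digested with Pronase for 10 min at RT. Digestion was quenched in SDS loading buffer by boiling 5 min. PLD1 and β-tubulin were detected by immunoblot.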

A549 [7] = assay: Inhibition of PLD1 F789A mutant (unknown origin) overexpressed in human A549 cells; type: cell-based
In short: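 A549 cells transfected with wild-type PLD1, PLD1 mutants (L425A, F614A, F789A) or PLD2, then compound-treated. PLD activity measured as [3H]phosphatidylbutanol formed in the presence of 1-butanol after [3H]myristic acid labeling, expressed as % of total lipid cpm. At least three independent experiments.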

[8] = molecular target: T1, Phospholipase D1 (Homo sapiens) (UniProt Q13393); assay: Inhibition of wild type PLD1 (unknown origin) overexpressed in human A549 cells; type: cell-based
T1 sequence (whole entry): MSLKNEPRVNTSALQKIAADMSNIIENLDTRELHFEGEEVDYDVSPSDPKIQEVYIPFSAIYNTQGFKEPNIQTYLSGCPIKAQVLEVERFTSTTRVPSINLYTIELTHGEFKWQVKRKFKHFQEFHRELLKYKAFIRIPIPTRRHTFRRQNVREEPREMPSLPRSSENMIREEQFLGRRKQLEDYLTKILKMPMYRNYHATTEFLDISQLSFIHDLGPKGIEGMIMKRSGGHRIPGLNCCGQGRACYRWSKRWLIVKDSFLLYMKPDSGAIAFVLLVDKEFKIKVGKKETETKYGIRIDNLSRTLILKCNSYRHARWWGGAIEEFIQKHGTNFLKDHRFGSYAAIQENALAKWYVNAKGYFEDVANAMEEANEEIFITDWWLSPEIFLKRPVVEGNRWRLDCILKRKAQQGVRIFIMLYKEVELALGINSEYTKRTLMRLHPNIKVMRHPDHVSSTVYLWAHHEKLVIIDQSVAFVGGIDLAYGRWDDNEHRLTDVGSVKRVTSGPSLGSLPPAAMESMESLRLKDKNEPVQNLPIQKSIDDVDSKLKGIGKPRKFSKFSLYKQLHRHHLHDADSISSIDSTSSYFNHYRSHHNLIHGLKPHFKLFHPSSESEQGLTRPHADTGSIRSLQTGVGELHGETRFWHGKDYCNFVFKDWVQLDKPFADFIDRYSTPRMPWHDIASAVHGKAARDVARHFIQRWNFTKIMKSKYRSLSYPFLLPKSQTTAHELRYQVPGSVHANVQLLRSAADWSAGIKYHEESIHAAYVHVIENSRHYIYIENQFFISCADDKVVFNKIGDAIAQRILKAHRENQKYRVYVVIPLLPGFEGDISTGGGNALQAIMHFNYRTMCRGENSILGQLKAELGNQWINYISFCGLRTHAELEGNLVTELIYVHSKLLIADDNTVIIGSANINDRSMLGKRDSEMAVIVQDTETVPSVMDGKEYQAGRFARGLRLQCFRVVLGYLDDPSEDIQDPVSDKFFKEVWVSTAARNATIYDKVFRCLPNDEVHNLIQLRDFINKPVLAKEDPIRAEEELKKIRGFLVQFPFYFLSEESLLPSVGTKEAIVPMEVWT
In short: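 A549 cells transfected with wild-type PLD1, labeled with [3H] myristic acid; PLD activity as [3H] phosphatidylbutanol formed by transphosphatidylation with 1-butanol, expressed as percent of total lipid cpm in PtdBut; alternatively, cells treated 1 h and read by Amplex Red kit (ex 540/em 590 nm); at least three independent experiments.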

[9] = Metabolic stability in human liver microsomes assessed as parent compound remaining at 1 uM preincubated for 5 mins followed by NADPH regenerating system addition and measured after 30 mins by LC-MS/MS analysis; type: ADME, Microsome; conditions: time 35 min, read-out: Stability
In short: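 Human liver microsomes 0.5 mg/mL in 0.1 M phosphate buffer pH 7.4, compound 1 μM, preincubated 5 min at 37 °C; NADPH regenerating system added, 30 min at 37 °C; quenched with acetonitrile containing chlorpropamide internal standard, centrifuged; parent remaining by LC-MS/MS, MRM mode, C18 column with formic acid/acetonitrile gradient.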

[10] = system: Lewis lung carcinoma cell line; assay: Antitumor activity against mouse Lewis lung carcinoma cell line allografted in […] male C57BL/6 mouse model assessed as reduction in cell proliferation at 10 mg/kg, po measured every other day for 3 weeks; type: functional, organism-based

In the case of `O=C(CCc1c[nH]c2ccccc12)Nc1cc(C(F)(F)F)cc(C(F)(F)F)c1`, the inhibition (A549 [1]) is reported as “Active”, the IC50 (A549 [2]) is reported as 18 µM and the Activity (A549 [3]) is reported as “Active”. For the same compound, the remaining at 2 h, 10 µM [4] was 94.6%, the Activity (A549 [5]) was “Time-dependent-effect” and the Activity [6] was “inactive”. For the same compound, the inhibition (A549 [7]) was “inactive”, the inhibition [8] was “Active” and the remaining at 0.5 h, 1 µM [9] was 57.3%. The Activity [10] was “Active”.
